From ChEMBL document CHEMBL1156036, “A class of novel N-(3S-1,2,3,4-tetrahydroisoquinoline-3-carbonyl)-L-amino acid derivatives: their synthesis, anti-thrombotic activity evaluation, and 3D QSAR analysis” (Eur J Med Chem, 2009)
Square brackets hold non-standard residues; d marks the D form. Peptide text beside a SMILES is read from it. Tic = O=C(O)[C@@H]1Cc2ccccc2CN1

Legend:
Assay type in all cases: functional
[1] = Antiplatelet aggregatory activity in pig […] assessed as inhibition of platelet-activating factor-induced platelet aggregation; details: Sus scrofa
Method in brief: (§1)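 Pig blood spun 1000g 10 min for platelet-rich plasma, then 1500g 10 min for platelet-poor plasma; platelets adjusted to 2×10^8/ml with autologous PPP. Test agent in NS (final 100 to 0.001 μM) added to 0.5 ml plasma, then inducer in NS: PAF 0.1 μM, ADP 10 μM, AA 350 μM or thrombin 0.1 U/ml (final). Optical aggregometry, 37 °C, 5 min, six tubes.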

[2] = Antiplatelet aggregatory activity in pig […] assessed as inhibition of thrombin-induced platelet aggregation; details: Sus scrofa; method in brief: as §1
Rattus norvegicus [3] = species on record: Rattus norvegicus; assay: Ratio of compound antithrombotic potency to aspirin antithrombotic potency in Wistar rat assessed as reduction of wet thrombus weight
[4] = Antiplatelet aggregatory activity in pig […] assessed as inhibition of arachidonic acid-induced platelet aggregation; details: Sus scrofa; method in brief: as §1
Rattus norvegicus [5] = assay: Antithrombotic activity in Wistar rat assessed as reduction of wet thrombus weight at 5 umol/kg, iv after 15 mins
Method in brief: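 Male Wistar rats, 250-300 g, given agent dissolved in NS (kept on ice) intravenously; Aspirin 15 μmol/kg as reference, NS as vehicle. Pentobarbital sodium 80.0 mg/kg i.p. Arteriovenous shunt from right carotid artery to left jugular vein via polyethylene tube containing a thread; blood flowed 15 min; wet thrombus weighed, n = 12, mean ± SD.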

[6] = Antiplatelet aggregatory activity in pig […] assessed as inhibition of ADP-induced platelet aggregation; details: Sus scrofa; method in brief: as §1

In the case of C[C@H](NC(=O)[C@@H]1Cc2ccccc2CN1)C(=O)O (H-[Tic]-Ala-OH), the IC50 [1] is reported as 352 nM, the IC50 [2] is reported as 485 nM and the Ratio (Rattus norvegicus [3]) is reported as greater than 30. For the same compound, the IC50 [4] was 104 nM, the Activity (Rattus norvegicus [5]) was 21.4 mg and the IC50 [6] was 350 nM.

Work on NC(=O)C[C@H](NC(=O)[C@@H]1Cc2ccccc2CN1)C(=O)O (H-[Tic]-Asn-OH) yielded an IC50 [1] of 153 nM, an IC50 [2] of 551 nM and a Ratio (Rattus norvegicus [3]) greater than 30. It also gave an IC50 [4] of 166 nM, an Activity (Rattus norvegicus [5]) of 20.24 mg and an IC50 [6] of 470 nM.

In the case of O=C(O)C[C@H](NC(=O)[C@@H]1Cc2ccccc2CN1)C(=O)O (H-[Tic]-Asp-OH), the IC50 [1] is reported as 633 nM, the IC50 [2] is reported as 157 nM and the Ratio (Rattus norvegicus [3]) is reported as greater than 30. The IC50 [4] was 391 nM, the Activity (Rattus norvegicus [5]) was 21.67 mg and the IC50 [6] was 329 nM.

For O=C(O)[C@H](CS)NC(=O)[C@@H]1Cc2ccccc2CN1 (H-[Tic]-Cys-OH), the IC50 [1] was 780 nM, the IC50 [2] was 386 nM and the Ratio (Rattus norvegicus [3]) was greater than 30. It also gave an IC50 [4] of 460 nM, an Activity (Rattus norvegicus [5]) of 20.91 mg and an IC50 [6] of 231 nM.

NC(=O)CC[C@H](NC(=O)[C@@H]1Cc2ccccc2CN1)C(=O)O (H-[Tic]-Gln-OH) showed an IC50 [1] of 138 nM, an IC50 [2] of 935 nM and a Ratio (Rattus norvegicus [3]) greater than 30. The IC50 [4] was 494 nM, the Activity (Rattus norvegicus [5]) was 22.08 mg and the IC50 [6] was 235 nM.

With O=C(O)CC[C@H](NC(=O)[C@@H]1Cc2ccccc2CN1)C(=O)O (H-[Tic]-Glu-OH) the IC50 [1] was 176 nM, the IC50 [2] was 545 nM and the Ratio (Rattus norvegicus [3]) was greater than 30. It also gave an IC50 [4] of 356 nM, an Activity (Rattus norvegicus [5]) of 19.69 mg and an IC50 [6] of 482 nM.

O=C(O)CNC(=O)[C@@H]1Cc2ccccc2CN1 (H-[Tic]-Gly-OH) gave an IC50 [1] of 791 nM, an IC50 [2] of 306 nM and a Ratio (Rattus norvegicus [3]) greater than 30. It also gave an IC50 [4] of 108 nM, an Activity (Rattus norvegicus [5]) of 20.24 mg and an IC50 [6] of 496 nM.

Work on O=C(O)[C@H](Cc1c[nH]cn1)NC(=O)[C@@H]1Cc2ccccc2CN1 (H-[Tic]-His-OH) yielded an IC50 [1] of 724 nM, an IC50 [2] of 370 nM and a Ratio (Rattus norvegicus [3]) greater than 30. It also gave an IC50 [4] of 491 nM, an Activity (Rattus norvegicus [5]) of 20.86 mg and an IC50 [6] of 661 nM.

With CC[C@H](C)[C@H](NC(=O)[C@@H]1Cc2ccccc2CN1)C(=O)O (H-[Tic]-Ile-OH) the IC50 [1] was 938 nM, the IC50 [2] was 657 nM and the Ratio (Rattus norvegicus [3]) was greater than 30. It also gave an IC50 [4] of 443 nM, an Activity (Rattus norvegicus [5]) of 20.03 mg and an IC50 [6] of 540 nM.

CC(C)C[C@H](NC(=O)[C@@H]1Cc2ccccc2CN1)C(=O)O (H-[Tic]-Leu-OH) showed an IC50 [1] of 1610 nM, an IC50 [2] of 454 nM and a Ratio (Rattus norvegicus [3]) greater than 30. It also gave an IC50 [4] of 290 nM, an Activity (Rattus norvegicus [5]) of 20.23 mg and an IC50 [6] of 478 nM.

NCCCC[C@H](NC(=O)[C@@H]1Cc2ccccc2CN1)C(=O)O (H-[Tic]-Lys-OH) showed an IC50 [1] of 1040 nM, an IC50 [2] of 733 nM and a Ratio (Rattus norvegicus [3]) greater than 30. It also gave an IC50 [4] of 277 nM, an Activity (Rattus norvegicus [5]) of 21.28 mg and an IC50 [6] of 194 nM.

Work on CSCC[C@H](NC(=O)[C@@H]1Cc2ccccc2CN1)C(=O)O (H-[Tic]-Met-OH) yielded an IC50 [1] of 376 nM, an IC50 [2] of 312 nM and a Ratio (Rattus norvegicus [3]) greater than 30. The IC50 [4] was 191 nM, the Activity (Rattus norvegicus [5]) was 21.74 mg and the IC50 [6] was 229 nM.

O=C(O)[C@H](Cc1ccccc1)NC(=O)[C@@H]1Cc2ccccc2CN1 (H-[Tic]-Phe-OH) showed an IC50 [1] of 218 nM, an IC50 [2] of 336 nM and a Ratio (Rattus norvegicus [3]) greater than 30. It also gave an IC50 [4] of 553 nM, an Activity (Rattus norvegicus [5]) of 19.11 mg and an IC50 [6] of 188 nM.

For O=C(O)[C@@H]1CCCN1C(=O)[C@@H]1Cc2ccccc2CN1 (H-[Tic]-Pro-OH), the IC50 [1] was 1400 nM, the IC50 [2] was 185 nM and the Ratio (Rattus norvegicus [3]) was greater than 30. For the same compound, the IC50 [4] was 103 nM, the Activity (Rattus norvegicus [5]) was 20.25 mg and the IC50 [6] was 364 nM.

In the case of O=C(O)[C@H](CO)NC(=O)[C@@H]1Cc2ccccc2CN1 (H-[Tic]-Ser-OH), the IC50 [1] is reported as 942 nM, the IC50 [2] is reported as 841 nM and the Ratio (Rattus norvegicus [3]) is reported as greater than 30. The IC50 [4] was 416 nM, the Activity (Rattus norvegicus [5]) was 23.58 mg and the IC50 [6] was 388 nM.

With C[C@@H](O)[C@H](NC(=O)[C@@H]1Cc2ccccc2CN1)C(=O)O (H-[Tic]-Thr-OH) the IC50 [1] was 588 nM, the IC50 [2] was 763 nM and the Ratio (Rattus norvegicus [3]) was greater than 30. It also gave an IC50 [4] of 418 nM, an Activity (Rattus norvegicus [5]) of 21.25 mg and an IC50 [6] of 164 nM.
